Test results reported in ChEMBL document CHEMBL5058577, “EUbOPEN Chemogenomics Library 2 (Multiplex)” (2022).

Tested on: HEK-293T
Test: Multiplex assay against HEK293T
Format: toxicity, cell-based
Details: human
In short: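 Live cells were stained at seeding with Hoechst33342, BioTracker Green Microtubule Cytoskeleton Dye, MitoTracker Red and Annexin V Alexa Fluor 680. Following compound addition, they were imaged on a CQ1 microscope at 37°C and 5% CO2 and gated by CellPathfinder machine learning into Hoechst high-intensity objects or normal cells, with normal cells split into healthy, pyknosed or fragmented nuclei and pyknosed cells into mitotic or apoptotic. Tubulin, mitochondrial-mass and membrane-permeability phenotypes are per cents of healthy-nucleus cells.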

[1] = 12 h, 1 µM, compound concentration 1 uM, replicate 1
[2] = 12 h, 1 µM, compound concentration 1 uM, replicate 2
[3] = 12 h, 10 µM, compound concentration 10 uM, replicate 1
[4] = 12 h, 10 µM, compound concentration 10 uM, replicate 2
[5] = 24 h, 1 µM, compound concentration 1 uM, replicate 1
[6] = 24 h, 1 µM, compound concentration 1 uM, replicate 2
[7] = 24 h, 10 µM, compound concentration 10 uM, replicate 1
[8] = 24 h, 10 µM, compound concentration 10 uM, replicate 2
[9] = 48 h, 1 µM, compound concentration 1 uM, replicate 1
[10] = 48 h, 1 µM, compound concentration 1 uM, replicate 2
[11] = 48 h, 10 µM, compound concentration 10 uM, replicate 1
[12] = 48 h, 10 µM, compound concentration 10 uM, replicate 2

CSc1nc(NC2CCCC2)c([N+](=O)[O-])c(NC2CCCC2)n1 [GS-39783]
Population Apoptotic (%) [1]: 45% | Population Fragmented Nuclei (%) [1]: 11% | Population Healthy Nuclei (%) [1]: 74% | Population Hoechst High Intensity Objects (%) [1]: 8% | Population Membrane Permeable-Phenotype (%) [1]: 0% | Population Mitochondria Different-Phenotype (%) [1]: 41% | Population Mitotic Cells (%) [1]: 54% | Population Normal (%) [1]: 91% | Population Pyknosed Nuclei (%) [1]: 14% | Population Tubulin-Different-Phenotype (%) [1]: 30% | Total Cell Count [1]: 346 | Population Apoptotic (%) [2]: 40% | Population Fragmented Nuclei (%) [2]: 3% | Population Healthy Nuclei (%) [2]: 85% | Population Hoechst High Intensity Objects (%) [2]: 4% | Population Mitochondria Different-Phenotype (%) [2]: 68% | Population Mitotic Cells (%) [2]: 59% | Population Normal (%) [2]: 95% | Population Pyknosed Nuclei (%) [2]: 11% | Population Tubulin-Different-Phenotype (%) [2]: 27% | Total Cell Count [2]: 301 | Population Apoptotic (%) [3]: 29% | Population Fragmented Nuclei (%) [3]: 6% | Population Healthy Nuclei (%) [3]: 81% | Population Hoechst High Intensity Objects (%) [3]: 6% | Population Membrane Permeable-Phenotype (%) [3]: 0% | Population Mitochondria Different-Phenotype (%) [3]: 50% | Population Mitotic Cells (%) [3]: 70% | Population Normal (%) [3]: 93% | Population Pyknosed Nuclei (%) [3]: 12% | Population Tubulin-Different-Phenotype (%) [3]: 40% | Total Cell Count [3]: 449 | Population Apoptotic (%) [4]: 40% | Population Fragmented Nuclei (%) [4]: 5% | Population Healthy Nuclei (%) [4]: 84% | Population Hoechst High Intensity Objects (%) [4]: 5% | Population Mitochondria Different-Phenotype (%) [4]: 68% | Population Mitotic Cells (%) [4]: 60% | Population Normal (%) [4]: 94% | Population Pyknosed Nuclei (%) [4]: 10% | Population Tubulin-Different-Phenotype (%) [4]: 29% | Total Cell Count [4]: 406 | Population Apoptotic (%) [5]: 30% | Population Fragmented Nuclei (%) [5]: 12% | Population Healthy Nuclei (%) [5]: 76% | Population Hoechst High Intensity Objects (%) [5]: 7% | Population Membrane Permeable-Phenotype (%) [5]: 0% | Population Mitochondria Different-Phenotype (%) [5]: 25% | Population Mitotic Cells (%) [5]: 69% | Population Normal (%) [5]: 92% | Population Pyknosed Nuclei (%) [5]: 11% | Population Tubulin-Different-Phenotype (%) [5]: 19% | Total Cell Count [5]: 492 | Population Apoptotic (%) [6]: 38% | Population Fragmented Nuclei (%) [6]: 7% | Population Healthy Nuclei (%) [6]: 84% | Population Hoechst High Intensity Objects (%) [6]: 8% | Population Mitochondria Different-Phenotype (%) [6]: 51% | Population Mitotic Cells (%) [6]: 61% | Population Normal (%) [6]: 91% | Population Pyknosed Nuclei (%) [6]: 7% | Total Cell Count [6]: 360 | Population Apoptotic (%) [7]: 27% | Population Fragmented Nuclei (%) [7]: 11% | Population Healthy Nuclei (%) [7]: 78% | Population Hoechst High Intensity Objects (%) [7]: 5% | Population Membrane Permeable-Phenotype (%) [7]: 1% | Population Mitochondria Different-Phenotype (%) [7]: 30% | Population Mitotic Cells (%) [7]: 72% | Population Normal (%) [7]: 94% | Population Pyknosed Nuclei (%) [7]: 10% | Population Tubulin-Different-Phenotype (%) [7]: 30% | Total Cell Count [7]: 553 | Population Apoptotic (%) [8]: 37% | Population Fragmented Nuclei (%) [8]: 8% | Population Healthy Nuclei (%) [8]: 83% | Population Hoechst High Intensity Objects (%) [8]: 6% | Population Membrane Permeable-Phenotype (%) [8]: 0% | Population Mitochondria Different-Phenotype (%) [8]: 52% | Population Mitotic Cells (%) [8]: 62% | Population Normal (%) [8]: 93% | Population Pyknosed Nuclei (%) [8]: 7% | Population Tubulin-Different-Phenotype (%) [8]: 28% | Total Cell Count [8]: 474 | Population Apoptotic (%) [9]: 35% | Population Fragmented Nuclei (%) [9]: 15% | Population Healthy Nuclei (%) [9]: 74% | Population Hoechst High Intensity Objects (%) [9]: 3% | Population Membrane Permeable-Phenotype (%) [9]: 1% | Population Mitochondria Different-Phenotype (%) [9]: 22% | Population Mitotic Cells (%) [9]: 64% | Population Normal (%) [9]: 96% | Population Pyknosed Nuclei (%) [9]: 9% | Population Tubulin-Different-Phenotype (%) [9]: 22% | Total Cell Count [9]: 775 | Population Apoptotic (%) [10]: 30% | Population Fragmented Nuclei (%) [10]: 13% | Population Healthy Nuclei (%) [10]: 77% | Population Hoechst High Intensity Objects (%) [10]: 6% | Population Membrane Permeable-Phenotype (%) [10]: 0% | Population Mitochondria Different-Phenotype (%) [10]: 32% | Population Mitotic Cells (%) [10]: 69% | Population Normal (%) [10]: 93% | Population Pyknosed Nuclei (%) [10]: 8% | Population Tubulin-Different-Phenotype (%) [10]: 24% | Total Cell Count [10]: 505 | Population Apoptotic (%) [11]: 17% | Population Fragmented Nuclei (%) [11]: 14% | Population Healthy Nuclei (%) [11]: 78% | Population Hoechst High Intensity Objects (%) [11]: 3% | Population Membrane Permeable-Phenotype (%) [11]: 1% | Population Mitochondria Different-Phenotype (%) [11]: 27% | Population Mitotic Cells (%) [11]: 82% | Population Normal (%) [11]: 96% | Population Pyknosed Nuclei (%) [11]: 7% | Population Tubulin-Different-Phenotype (%) [11]: 21% | Total Cell Count [11]: 856 | Population Apoptotic (%) [12]: 30% | Population Fragmented Nuclei (%) [12]: 13% | Population Healthy Nuclei (%) [12]: 77% | Population Hoechst High Intensity Objects (%) [12]: 5% | Population Membrane Permeable-Phenotype (%) [12]: 0% | Population Mitochondria Different-Phenotype (%) [12]: 35% | Population Mitotic Cells (%) [12]: 69% | Population Normal (%) [12]: 94% | Population Pyknosed Nuclei (%) [12]: 8% | Total Cell Count [12]: 647
